Reference: ChEMBL document CHEMBL4330069, “Boosting the efficacy of anti-MRSA β-lactam antibiotics via an easily accessible, non-cytotoxic and orally bioavailable FtsZ inhibitor” (Eur J Med Chem, 2019)
pIC50: −log10 of the molar value. Values after ≈ are worked out from the molar mass of the structure shown. Active and inactive are the calls of the source.

Key:
Escherichia coli = test: Antibacterial activity against Escherichia coli ATCC 25922 by broth microdilution assay; format: functional
Outline: (§1)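 Broth microdilution per CLSI guidelines; compounds dissolved in DMSO; single agents tested; growth inhibition read by eye; run in duplicate (table footnote states at least triplicates).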

Staphylococcus aureus [1] = test: Antibacterial activity against Staphylococcus aureus ATCC 29213 by broth microdilution assay; format: functional; outline: as §1
L929 = test: Cytotoxicity against mouse L929 cells by MTS assay; format: cell-based
Outline: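 MTS assay on L929 mouse fibroblasts; IC50 reported as the average of three independent measurements.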

[2] = Selective index, ratio of IC50 for mouse L929 cells to MIC for Staphylococcus aureus ATCC 29213
Outline: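 Selectivity index calculated as L929 IC50 (μM) divided by S. aureus MIC (μM).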

Staphylococcus aureus [3] = test: Bactericidal activity against Staphylococcus aureus ATCC BAA-41 assessed as log reduction in bacterial growth at 2 to 4 times MIC up to 7 hrs by time kill assay; format: functional
Outline: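 Mid-log S. aureus BAA-41 culture (OD595 0.8) diluted to 5×10^5 CFU/mL in CA-MH broth. […] Incubated at 37 °C with shaking at 250 rpm, sampled at 0, 2.5, 5, 7.5, 21 and 24 h, and plated on drug-free CA-MH agar for 24 h at 37 °C to count viable cells; triplicates.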

[4] = target: T1, Cell division protein FtsZ (Staphylococcus aureus) (UniProt P0A031); test: Inhibition of Staphylococcus aureus N-terminal 6His-tagged FtsZ polymerization expressed in Escherichia coli BL21 (DE3) at 100 uM relative to control
T1 sequence (whole entry): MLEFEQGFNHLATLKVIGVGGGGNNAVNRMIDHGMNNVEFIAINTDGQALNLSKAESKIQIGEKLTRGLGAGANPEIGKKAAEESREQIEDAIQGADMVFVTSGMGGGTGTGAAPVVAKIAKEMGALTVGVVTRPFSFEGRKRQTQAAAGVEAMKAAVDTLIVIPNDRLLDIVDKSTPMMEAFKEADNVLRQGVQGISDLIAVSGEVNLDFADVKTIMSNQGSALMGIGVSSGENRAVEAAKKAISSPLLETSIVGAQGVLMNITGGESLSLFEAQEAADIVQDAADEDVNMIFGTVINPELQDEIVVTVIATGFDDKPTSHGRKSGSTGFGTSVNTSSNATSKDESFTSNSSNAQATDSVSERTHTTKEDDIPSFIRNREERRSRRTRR
Outline: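 Purified S. aureus FtsZ polymerization with GTP, followed as light scattering (absorbance 600 nm) over time. Compound was tested at 12.5–100 µM against a 1% DMSO vehicle, and inhibition was read at 500 s. Triplicate.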

[5] = target: T1, Cell division protein FtsZ (Staphylococcus aureus); test: Inhibition of Staphylococcus aureus N-terminal 6His-tagged FtsZ GTPase expressed in Escherichia coli BL21 (DE3) at 30 uM relative to control
[6] = target: T1, Cell division protein FtsZ (Staphylococcus aureus); test: Inhibition of Staphylococcus aureus N-terminal 6His-tagged FtsZ GTPase expressed in Escherichia coli BL21 (DE3) at 50 uM relative to control
[7] = target: T1, Cell division protein FtsZ (Staphylococcus aureus); test: Inhibition of Staphylococcus aureus N-terminal 6His-tagged FtsZ GTPase expressed in Escherichia coli BL21 (DE3) at 100 uM relative to control
Staphylococcus aureus [8] = test: Antibacterial activity against Staphylococcus aureus ATCC BAA-41 at […] after 24 hrs by time kill assay; format: functional, organism-based
Outline: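 Time-kill assay. S. aureus BAA-41 was grown in CA-MH broth to mid-log phase (OD595 0.8), then diluted to 5×10^5 CFU/mL. […] Samples were taken at 0–24 h and plated on drug-free CA-MH agar for 24 h. Triplicates.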

Staphylococcus aureus [9] = test: Synergistic bactericidal activity against Staphylococcus aureus ATCC BAA-41 at 1 to 16 times MIC in presence of methicillin up to 24 hrs by time kill assay; format: functional, organism-based
Outline: (§2)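 Colony of strain grown 16 h in CA-MH broth at 37 °C with shaking, diluted 100-fold and grown to mid-log (OD595 0.8), then set at 5×10^5 CFU/mL. […] Sampled at 0, 2.5, 5, 7.5, 21, 24 h, diluted and plated on drug-free CA-MH agar, 24 h at 37 °C; triplicates.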

Staphylococcus aureus [10] = test: Synergistic antibacterial activity against Staphylococcus aureus ATCC BAA-41 at 1 to 16 times MIC in presence of methicillin after 21 hrs by time kill assay; format: functional, organism-based; outline: as §2
Staphylococcus aureus [11] = test: Antibacterial activity against multidrug-resistant Staphylococcus aureus ATCC 43300 infected in BALB/C mouse assessed as mouse survival at 25 mg/kg, ip bid measured on day 4 post infection (reference value: 50%); format: functional
Staphylococcus aureus [12] = test: Antibacterial activity against multidrug-resistant Staphylococcus aureus ATCC 43300 infected in BALB/C mouse assessed as mouse survival at 50 mg/kg, ip bid measured after 5 days; format: functional, organism-based
Staphylococcus aureus [13] = test: Antibacterial activity against multidrug-resistant Staphylococcus aureus isolate 2490 by broth microdilution assay; format: functional
Outline: (§3)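 Broth microdilution MIC per CLSI guidelines against clinical MRSA isolates, for β-lactams and test compound alone and in combination. Compounds were dissolved in DMSO. Growth was read by eye, in duplicate. FIC index = FIC(compound) + FIC(drug); synergy defined as FIC index ≤0.5.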

Staphylococcus aureus [14] = test: Antibacterial activity against multidrug-resistant Staphylococcus aureus isolate 254 by broth microdilution assay; format: functional; outline: as §3
Staphylococcus aureus [15] = test: Antibacterial activity against multidrug-resistant Staphylococcus aureus isolate 231 by broth microdilution assay; format: functional; outline: as §3
Staphylococcus aureus [16] = test: Antibacterial activity against multidrug-resistant Staphylococcus aureus isolate 417 by broth microdilution assay; format: functional; outline: as §3
Staphylococcus aureus [17] = test: Antibacterial activity against multidrug-resistant Staphylococcus aureus isolate 1344 by broth microdilution assay; format: functional; outline: as §3
Staphylococcus aureus [18] = test: Antibacterial activity against multidrug-resistant Staphylococcus aureus isolate 2901 by broth microdilution assay; format: functional; outline: as §3
Staphylococcus aureus [19] = test: Antibacterial activity against multidrug-resistant Staphylococcus aureus isolate 3589 by broth microdilution assay; format: functional; outline: as §3
Staphylococcus aureus [20] = test: Antibacterial activity against multidrug-resistant Staphylococcus aureus isolate 256 by broth microdilution assay; format: functional; outline: as §3
Staphylococcus aureus [21] = test: Antibacterial activity against multidrug-resistant Staphylococcus aureus isolate 3332 by broth microdilution assay; format: functional; outline: as §3
Staphylococcus aureus [22] = test: Antibacterial activity against multidrug-resistant Staphylococcus aureus isolate 3411 by broth microdilution assay; format: functional; outline: as §3
Staphylococcus aureus [23] = test: Antibacterial activity against multidrug-resistant Staphylococcus aureus isolate 1136 by broth microdilution assay; format: functional; outline: as §3
Staphylococcus aureus [24] = test: Antibacterial activity against multidrug-resistant Staphylococcus aureus isolate 2895 by broth microdilution assay; format: functional; outline: as §3
Staphylococcus aureus [25] = test: Antibacterial activity against multidrug-resistant Staphylococcus aureus isolate 2516 by broth microdilution assay; format: functional; outline: as §3
Staphylococcus aureus [26] = test: Antibacterial activity against multidrug-resistant Staphylococcus aureus isolate 3267 by broth microdilution assay; format: functional; outline: as §3
Staphylococcus aureus [27] = test: Antibacterial activity against multidrug-resistant Staphylococcus aureus isolate 757 by broth microdilution assay; format: functional; outline: as §3
Staphylococcus aureus [28] = test: Antibacterial activity against multidrug-resistant Staphylococcus aureus isolate 1749 by broth microdilution assay; format: functional; outline: as §3
Staphylococcus aureus [29] = test: Antibacterial activity against multidrug-resistant Staphylococcus aureus isolate 1402 by broth microdilution assay; format: functional; outline: as §3
Staphylococcus aureus [30] = test: Antibacterial activity against multidrug-resistant Staphylococcus aureus isolate 2919 by broth microdilution assay; format: functional; outline: as §3
Staphylococcus aureus [31] = test: Antibacterial activity against multidrug-resistant Staphylococcus aureus isolate 2728 by broth microdilution assay; format: functional; outline: as §3
Staphylococcus aureus [32] = test: Antibacterial activity against multidrug-resistant Staphylococcus aureus isolate 1717 by broth microdilution assay; format: functional; outline: as §3
Staphylococcus aureus [33] = test: Antibacterial activity against multidrug-resistant Staphylococcus aureus isolate 2224 by broth microdilution assay; format: functional; outline: as §3
Staphylococcus aureus [34] = test: Antibacterial activity against multidrug-resistant Staphylococcus aureus isolate 358 by broth microdilution assay; format: functional; outline: as §3
Staphylococcus aureus [35] = test: Antibacterial activity against multidrug-resistant Staphylococcus aureus isolate 3580 by broth microdilution assay; format: functional; outline: as §3
Staphylococcus aureus [36] = test: Antibacterial activity against multidrug-resistant Staphylococcus aureus isolate 774 by broth microdilution assay; format: functional; outline: as §3
Staphylococcus aureus [37] = test: Antibacterial activity against multidrug-resistant Staphylococcus aureus isolate 200 by broth microdilution assay; format: functional; outline: as §3
Staphylococcus aureus [38] = test: Antibacterial activity against multidrug-resistant Staphylococcus aureus isolate 2973 by broth microdilution assay; format: functional; outline: as §3
Staphylococcus aureus [39] = test: Antibacterial activity against multidrug-resistant Staphylococcus aureus isolate 85 by broth microdilution assay; format: functional; outline: as §3
Staphylococcus aureus [40] = test: Antibacterial activity against multidrug-resistant Staphylococcus aureus isolate 1449 by broth microdilution assay; format: functional; outline: as §3

With `NC(=O)c1c(F)ccc(OCc2nc3cc(Cl)cnc3s2)c1F` the MIC (Escherichia coli) was > 64 µg/mL, the MIC (Staphylococcus aureus [1]) was 1.6 µM (≈ 0.569 µg/mL) and the pIC50 (L929) was < 4.00. For the same compound, the “Selectivity Index” value [2] was >63, the log(activity) (Staphylococcus aureus [3]) was > 4 and the inhibition [4] was “Active”. It also gave an inhibition [5] of -47%, an inhibition [6] of -29% and an inhibition [7] of -15%. For the same compound, the Activity (Staphylococcus aureus [8]) was “Active”, the Activity (Staphylococcus aureus [9]) was “Active” and the Activity (Staphylococcus aureus [10]) was “Active”.
With `CO/N=C(\C(=O)N[C@@H]1C(=O)N2C(C(=O)O)=C(COC(N)=O)CS[C@H]12)c1ccco1` [CEFUROXIME] the Activity (Staphylococcus aureus [11]) was 70%, the Activity (Staphylococcus aureus [12]) was “inactive” and the MIC (Staphylococcus aureus [13]) was 32 µg/mL (≈ 75.4 µM). The MIC (Staphylococcus aureus [14]) was 1020 µg/mL (≈ 2410 µM), the MIC (Staphylococcus aureus [15]) was 1020 µg/mL (≈ 2410 µM) and the MIC (Staphylococcus aureus [16]) was 1020 µg/mL (≈ 2410 µM). For the same compound, the MIC (Staphylococcus aureus [17]) was 256 µg/mL (≈ 603 µM), the MIC (Staphylococcus aureus [18]) was 16 µg/mL (≈ 37.7 µM) and the MIC (Staphylococcus aureus [19]) was 512 µg/mL (≈ 1210 µM). The MIC (Staphylococcus aureus [20]) was 256 µg/mL (≈ 603 µM), the MIC (Staphylococcus aureus [21]) was 512 µg/mL (≈ 1210 µM) and the MIC (Staphylococcus aureus [22]) was 1020 µg/mL (≈ 2410 µM). The MIC (Staphylococcus aureus [23]) was 512 µg/mL (≈ 1210 µM), the MIC (Staphylococcus aureus [24]) was 64 µg/mL (≈ 151 µM) and the MIC (Staphylococcus aureus [25]) was 512 µg/mL (≈ 1210 µM). For the same compound, the MIC (Staphylococcus aureus [26]) was 256 µg/mL (≈ 603 µM), the MIC (Staphylococcus aureus [27]) was 32 µg/mL (≈ 75.4 µM) and the MIC (Staphylococcus aureus [28]) was 16 µg/mL (≈ 37.7 µM). It also gave an MIC (Staphylococcus aureus [29]) of 16 µg/mL (≈ 37.7 µM), an MIC (Staphylococcus aureus [30]) of 16 µg/mL (≈ 37.7 µM) and an MIC (Staphylococcus aureus [31]) of 16 µg/mL (≈ 37.7 µM). For the same compound, the MIC (Staphylococcus aureus [32]) was 16 µg/mL (≈ 37.7 µM), the MIC (Staphylococcus aureus [33]) was 8 µg/mL (≈ 18.9 µM) and the MIC (Staphylococcus aureus [34]) was 2 µg/mL (≈ 4.71 µM). For the same compound, the MIC (Staphylococcus aureus [35]) was 1020 µg/mL (≈ 2410 µM), the MIC (Staphylococcus aureus [36]) was 1020 µg/mL (≈ 2410 µM) and the MIC (Staphylococcus aureus [37]) was 2 µg/mL (≈ 4.71 µM). The MIC (Staphylococcus aureus [38]) was 8 µg/mL (≈ 18.9 µM), the MIC (Staphylococcus aureus [39]) was 8 µg/mL (≈ 18.9 µM) and the MIC (Staphylococcus aureus [40]) was 2 µg/mL (≈ 4.71 µM).
